We go through one molecule from ChEMBL document CHEMBL2057168, “(1aR,5aR)1a,3,5,5a-Tetrahydro-1H-2,3-diaza-cyclopropa[a]pentalene-4-carboxylic acid (MK-1903): a potent GPR109a agonist that lowers free fatty acids in humans” (J Med Chem, 2012).

Data set [1] is described as follows: Volume of distribution in Sprague-Dawley rat at 2 mg/kg, iv. Format: ADME, organism-based. Set-up: dose 2 mg/kg, route intravenous. The note with it: in vivo. The method, boiled down: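 Male Sprague–Dawley rats dosed iv at 2 mg/kg in 80% PEG400/20% phosphate buffered saline. Jugular vein blood was serially sampled over 24 h, and plasma was prepared from sodium heparin blood. Plasma was analysed by HPLC/MS/MS (LLOQ 1 ng/mL, ULOQ 2000 ng/mL).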

The nature of data set [2]: Terminal half life in dog. Type of data set: ADME, organism-based, Canis lupus familiaris. The note with it: in vivo, read-out: beta t1/2 (converted).
Data set [3] is described as follows: Tmax in human at titreated po dose administered from day 1 to 4 followed by 200 mg, po QD administered up to day 11 measured on day 11. Type of data set: ADME, organism-based. The note with it: in vivo. The method, boiled down: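 Double-blind, placebo-controlled, randomized multiple oral dose study in healthy male volunteers (cohorts of eight; six active, two placebo). Dose given on day 1, then a two-day washout, then dosing days 4–11; for the QD arm, subjects were titrated over days 1–4. Venous plasma sampled predose and 0.5, 1, 1.5, 2, 4, 6, 8, 10, 12 h postdose on days 1, 4 and 11. Tmax reported as median (min–max).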

The nature of data set [4]: Apparent half life in human at 150 mg, po BID administered on day 1 followed by 2-day wash out period after which dosing continued up to day 11 measured on day 11. Type of data set: ADME, organism-based. As to conditions: in vivo, read-out: t1/2(app) (converted). The method, boiled down: (§1)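 Double-blind, placebo-controlled, randomized dose-escalation study in healthy male volunteers, six cohorts of eight (six active, two placebo). Oral dose on day 1, two-day washout, then dosing days 4–11; the 200 mg qd cohort was titrated over days 1–4. Venous blood taken predose and at 0.5–12 h on days 1, 4 and 11; plasma drug measured. τ 12 h (bid), 24 h (qd), 8 h (tid), 6 h (qid).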

The nature of data set [5]: Apparent half life in human at 175 mg, po QID administered on day 1 followed by 2-days wash out period after which dosing continued up to day 11 measured on day 11. As to conditions: in vivo, read-out: t1/2(app) (converted). Format: ADME, organism-based. The method in brief:
as §1

The test system of the next data set is Homo sapiens. The data set can be described thus: Toxicity in human assessed as occurrence of flushing at 10 to >10 mg administered for 1 to 2 days as divided dose. Format: organism-based. The note with it: in vivo. The method in brief:
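Healthy volunteers scored subject-reported flushing with a flushing symptoms questionnaire after single oral doses and during repeat divided daily dosing.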

The nature of data set [6]: Cmax in human at 100 mg, po BID administered on day 1 followed by 2-day wash out period after which dosing continued up to day 11 measured on day 1. Format: ADME, organism-based. Set-up: dose 100 mg, route oral. As to conditions: in vivo. The method in brief:
as §1

Data set [7] can be described thus: Cmax in human at 150 mg, po BID administered on day 1 followed by 2-day wash out period after which dosing continued up to day 11 measured on day 1. Format: ADME, organism-based. The arrangement: dose 150 mg, route oral. As to conditions: in vivo. The method, boiled down:
as §1

A short description of data set [8]: Cmax in human at 150 mg, po TID administered on day 1 followed by 2-days wash out period after which dosing continued up to day 11 measured on day 1. The arrangement: dose 150 mg, route oral. The note with it: in vivo. Format: ADME, organism-based. The method, boiled down: (§2)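 Healthy male volunteers took part in a double-blind, randomized, placebo-controlled dose-escalation study, with cohorts of 8 (6 on drug, 2 on placebo). Each subject got an oral dose on day 1, then a 2-day washout, then dosing on days 4–11. The 200 mg qd group was titrated over days 1–4. Venous plasma was sampled predose and 0.5–12 h postdose on days 1, 4 and 11, and predose on days 5–10 for troughs.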

The nature of data set [9]: Cmin in human at 50 mg, po BID administered on day 1 followed by 2-day wash out period after which dosing continued up to day 11 measured on day 11 at 12 hrs. As to conditions: in vivo, read-out: Cmin. Format: ADME, organism-based. The method in brief: as §2
The nature of data set [10]: Cmin in human at 175 mg, po QID administered on day 1 followed by 2-days wash out period after which dosing continued up to day 11 measured on day 4 at 6 hrs. Format: ADME, organism-based. The note with it: in vivo, read-out: Cmin. The method in brief:
as §2

In the case of `O=C(O)c1n[nH]c2c1C[C@H]1C[C@@H]21`, in [1], the Vd (as a rule, a proportionality between amount in the body and measured concentration, not a real space) worked out at 0.53 L/kg. The half-life in data set [2] was 204 min; in data set [4], 534 min; in [5] it was 360 min. For the same molecule, in data set [3], the Tmax (in general, the time from dosing to the highest level) is 1.25 h. Further, the Activity result with Homo sapiens was “Non-toxic”. For the same molecule, the values for the Cmax in data set [6], in data set [7] and in [8] were 31.5 nM, 41.2 nM and 48.4 µM, respectively. The concentration at 12 h in data set [9] stood at 0.045 nM. Also, the concentration at 6 h in [10] was determined as 2.92 nM.
